In ChEMBL document CHEMBL4406880, “Design, synthesis, and bioactivity of dihydropyrimidine derivatives as kinesin spindle protein inhibitors” (Bioorg Med Chem, 2019):

Legend:
Format in all cases: functional
Malme-3M = assay: Growth inhibition of human MALME-3M cells assessed as cell viability at 1 uM incubated for 48 hrs by sulforhodamine B assay; conditions: read-out: Activity
SNB-19 [1] = assay: Growth inhibition of human SNB19 cells assessed as cell viability at 0.001 uM incubated for 48 hrs by sulforhodamine B assay relative to control; conditions: SNB-19, 48 h, read-out: Activity
NCI-H322M = assay: Growth inhibition of human NCI-H322M cells assessed as cell viability at 0.1 uM incubated for 48 hrs by sulforhodamine B assay; conditions: read-out: Activity
ACHN = assay: Growth inhibition of human ACHN cells incubated for 48 hrs by sulforhodamine B assay
How it was run: (§1)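 NCI-60 five-dose mode: five tenfold dilutions (0.01, 0.1, 1, 10, 100 µM) are applied for 48 h to cells in RPMI 1640 with 5% FBS at 37 °C. Endpoint is TCA fixation with sulforhodamine B read at 515 nm. % growth comes from the 0 h and control absorbances. GI50 is the concentration giving a 50% reduction in net cell growth.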

HCT-15 = assay: Growth inhibition of human HCT15 cells assessed as cell viability at 100 uM incubated for 48 hrs by sulforhodamine B assay; conditions: HCT-15, 48 h, read-out: Activity
K562 [2] = assay: Growth inhibition of human K562 cells assessed as cell viability at 0.001 uM incubated for 48 hrs by sulforhodamine B assay relative to control; conditions: K562, 48 h, read-out: Activity
OVCAR-3 [3] = assay: Growth inhibition of human OVCAR3 cells assessed as cell viability at 0.001 uM incubated for 48 hrs by sulforhodamine B assay relative to control; conditions: OVCAR-3, 48 h, read-out: Activity
SF-539 = assay: Growth inhibition of human SF539 cells assessed as cell viability at 100 uM incubated for 48 hrs by sulforhodamine B assay; conditions: SF-539, 48 h, read-out: Activity
HOP-92 = assay: Growth inhibition of human HOP92 cells assessed as cell viability at 1 uM incubated for 48 hrs by sulforhodamine B assay; conditions: HOP-92, 48 h, read-out: Activity
SNB-19 [4] = assay: Growth inhibition of human SNB19 cells assessed as cell viability at 100 uM incubated for 48 hrs by sulforhodamine B assay; conditions: SNB-19, 48 h, read-out: Activity
OVCAR-3 [5] = assay: Growth inhibition of human OVCAR3 cells assessed as cell viability at 0.1 uM incubated for 48 hrs by sulforhodamine B assay; conditions: OVCAR-3, 48 h, read-out: Activity
MOLT-4 [6] = assay: Growth inhibition of human MOLT4 cells assessed as cell viability at 1 uM incubated for 48 hrs by sulforhodamine B assay; conditions: MOLT-4, 48 h, read-out: Activity
UACC-62 = assay: Growth inhibition of human UACC62 cells assessed as cell viability at 0.1 uM incubated for 48 hrs by sulforhodamine B assay; conditions: UACC-62, 48 h, read-out: Activity
DU-145 = assay: Growth inhibition of human DU145 cells assessed as cell viability at 0.1 uM incubated for 48 hrs by sulforhodamine B assay; conditions: DU-145, 48 h, read-out: Activity
MDA-MB-468 = assay: Growth inhibition of human MDA-MB-468 cells assessed as cell viability at 0.001 uM incubated for 48 hrs by sulforhodamine B assay relative to control; conditions: MDA-MB-468, 48 h, read-out: Activity
A498 = assay: Growth inhibition of human A498 cells incubated for 48 hrs by sulforhodamine B assay; conditions: A498, 48 h; how it was run: as §1
SK-MEL-2 = assay: Growth inhibition of human SK-MEL-2 cells assessed as cell viability at 100 uM incubated for 48 hrs by sulforhodamine B assay; conditions: SK-MEL-2, 48 h, read-out: Activity
TK-10 = assay: Growth inhibition of human TK10 cells incubated for 48 hrs by sulforhodamine B assay; conditions: TK-10, 48 h
How it was run: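 NCI-60 five-dose SRB assay. Cells were exposed for 48 h to tenfold dilutions of 0.01, 0.1, 1, 10 and 100 µM, in RPMI 1640 with 5% FBS. Plates fixed with TCA at the time of drug addition served as the time-zero reference. GI50 is the concentration giving a 50% reduction in net growth. TGI is total growth inhibition. LC50 is a net 50% loss of the initial cells.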

Hs-578T [7] = assay: Growth inhibition of human Hs 578T cells assessed as cell viability at 1 uM incubated for 48 hrs by sulforhodamine B assay; conditions: read-out: Activity
A549 = assay: Growth inhibition of human A549/ATCC cells assessed as cell viability at 100 uM incubated for 48 hrs by sulforhodamine B assay; conditions: A549, 48 h, read-out: Activity; how it was run: as §1
KM12 = assay: Growth inhibition of human KM12 cells assessed as cell viability at 1 uM incubated for 48 hrs by sulforhodamine B assay; conditions: KM12, 48 h, read-out: Activity
MDA-MB-231 = assay: Growth inhibition of human MDA-MB-231 cells assessed as cell viability at 1 uM incubated for 48 hrs by sulforhodamine B assay; conditions: MDA-MB-231, 48 h, read-out: Activity
COLO 205 = assay: Growth inhibition of human COLO205 cells assessed as cell viability at 1 uM incubated for 48 hrs by sulforhodamine B assay; conditions: COLO 205, 48 h, read-out: Activity
SNB-75 [8] = assay: Growth inhibition of human SNB75 cells assessed as cell viability at 0.001 uM incubated for 48 hrs by sulforhodamine B assay relative to control; conditions: SNB-75, 48 h, read-out: Activity
K562 [9] = assay: Growth inhibition of human K562 cells assessed as cell viability at 1 uM incubated for 48 hrs by sulforhodamine B assay; conditions: K562, 48 h, read-out: Activity
SNB-75 [10] = assay: Growth inhibition of human SNB75 cells assessed as cell viability at 1 uM incubated for 48 hrs by sulforhodamine B assay; conditions: SNB-75, 48 h, read-out: Activity
SK-OV-3 = assay: Growth inhibition of human SKOV3 cells assessed as cell viability at 0.001 uM incubated for 48 hrs by sulforhodamine B assay relative to control; conditions: SK-OV-3, 48 h, read-out: Activity
MOLT-4 [11] = assay: Growth inhibition of human MOLT4 cells assessed as cell viability at 0.001 uM incubated for 48 hrs by sulforhodamine B assay relative to control; conditions: MOLT-4, 48 h, read-out: Activity
Hs-578T [12] = assay: Growth inhibition of human Hs 578T cells assessed as cell viability at 0.001 uM incubated for 48 hrs by sulforhodamine B assay relative to control; conditions: read-out: Activity
CCRF-CEM = assay: Growth inhibition of human CCRF-CEM cells assessed as cell viability at 1 uM incubated for 48 hrs by sulforhodamine B assay; conditions: read-out: Activity
[13] = read-out: LC50 (the source's name)
[14] = read-out: pLC50 (the source's name) (converted)

CC1=C(C(=O)OCc2ccccc2)C(c2ccc3c(c2)OCO3)n2c(nc3ccccc32)N1 (racemic)
viability at 1 µM (Malme-3M): 30%
viability at 0.001 µM (SNB-19 [1]): 94%
viability at 0.1 µM (NCI-H322M): 99%
GI50 (ACHN; read-out: GI50): 0.69 µM
CC50 (ACHN; [13]): > 100 µM
TGI (ACHN; read-out: TGI): > 100 µM
GI50 (ACHN; read-out: pGI50 (converted)): 0.692 µM
CC50 (ACHN; [14]): > 100 µM
TGI (ACHN; read-out: pTGI): > 100 µM
viability at 100 µM (HCT-15): 19%
viability at 0.001 µM (K562 [2]): 93%
viability at 0.001 µM (OVCAR-3 [3]): 95%
viability at 100 µM (SF-539): 13%
viability at 1 µM (HOP-92): 41%
viability at 100 µM (SNB-19 [4]): 28%
viability at 0.1 µM (OVCAR-3 [5]): 85%
viability at 1 µM (MOLT-4 [6]): 43%
viability at 0.1 µM (UACC-62): 80%
viability at 0.1 µM (DU-145): 109%
viability at 0.001 µM (MDA-MB-468): 90%
GI50 (A498; read-out: GI50): 0.36 µM
CC50 (A498; [13]): > 100 µM
TGI (A498; read-out: TGI): > 100 µM
GI50 (A498; read-out: pGI50 (converted)): 0.363 µM
CC50 (A498; [14]): > 100 µM
TGI (A498; read-out: pTGI): > 100 µM
viability at 100 µM (SK-MEL-2): 37%
GI50 (TK-10; read-out: GI50): > 100 µM
CC50 (TK-10; [13]): > 100 µM
TGI (TK-10; read-out: TGI): > 100 µM
GI50 (TK-10; read-out: pGI50 (converted)): > 100 µM
CC50 (TK-10; [14]): > 100 µM
TGI (TK-10; read-out: pTGI): > 100 µM
viability at 1 µM (Hs-578T [7]): 5%
viability at 100 µM (A549): 10%
viability at 1 µM (KM12): 19%
viability at 1 µM (MDA-MB-231): 56%
viability at 1 µM (COLO 205): 28%
viability at 0.001 µM (SNB-75 [8]): 61%
viability at 1 µM (K562 [9]): 23%
viability at 1 µM (SNB-75 [10]): -8%
viability at 0.001 µM (SK-OV-3): 99%
viability at 0.001 µM (MOLT-4 [11]): 96%
viability at 0.001 µM (Hs-578T [12]): 87%
viability at 1 µM (CCRF-CEM): 19%
